Source: PubChem BioAssay
Only some compounds are listed: those with a hit (about 2.8% of all), similar ones and a draw of the others.
NPY-Y2 PAM-ag – potentiators or agonists of human neuropeptide Y receptor Y2; cells expressing NPY-Y2, potentiator/agonist read-out; actives 0.45% (n = 220,000); activation, % at 3.6 µM; AID 1359; in the data active = activation above about 27%;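 also: cells stimulated with NPY near EC25 plus isoproterenol at EC100; 0% = vehicle plus submaximal agonist and 100% = vehicle plus saturating agonist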
Target sequence (P49146 whole entry, looked up): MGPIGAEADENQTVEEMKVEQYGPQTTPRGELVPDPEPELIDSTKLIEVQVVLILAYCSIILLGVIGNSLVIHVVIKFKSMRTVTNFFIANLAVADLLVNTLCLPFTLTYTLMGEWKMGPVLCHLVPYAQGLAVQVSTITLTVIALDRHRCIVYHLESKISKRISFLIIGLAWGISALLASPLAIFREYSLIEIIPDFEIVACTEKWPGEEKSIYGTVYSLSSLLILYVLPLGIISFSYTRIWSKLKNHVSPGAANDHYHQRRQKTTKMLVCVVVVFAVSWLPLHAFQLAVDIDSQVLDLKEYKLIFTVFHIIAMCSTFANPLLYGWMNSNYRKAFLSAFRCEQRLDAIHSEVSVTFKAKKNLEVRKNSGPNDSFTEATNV
NPY1 pot ag – potentiates or activates human NPY-Y1 receptor. P25929. NPY-Y1 expressing cells, potentiator/agonist activation. activation, % at 3.6 µM. actives 0.37% (n = 220,000); in the data active = activation above about 33%, passing the limit was not always enough;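 also: cells stimulated with NPY at EC10 then isoproterenol at EC100; 0% = low agonist plus stimulus and 100% = saturating agonist plus stimulus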
NPY-Y1 antag – blocks the human neuropeptide Y Y1 receptor | P25929 | inhibition, % at 3.6 µM | actives 1% (n = 200,000) | HEK293-CNG Y1 cells, membrane potential fluorescence; NPY at EC95, then isoproterenol | AID 1040;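 active = inhibition above the campaign mean inhibition of all tested compounds plus 3 SD, cut at about 20% in these data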;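 also: 0% = DMSO wells given NPY plus isoproterenol and 100% = isoproterenol alone without NPY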
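Material: HEK293 Y1/CNG channel cell line | Also added: NPY (25 nM), isoproterenol (1 µM), Ro 20-1724 (25 µM) | Compound: One concentration, 3.6 µM, in 0.4% DMSO | Schedule: 3 h dye uptake, 1 h room-temperature compound, 45 min post-isoproterenol | Signal: Membrane-potential fluorescent dye readout | Read-out: % inhibition of NPY effect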
NPY-Y2 antag – NPY-Y2 (human) receptor antagonism; P49146; NPY-Y2 expressing cells, antagonist mode; inhibition, % at 2.7 µM; actives 0.99% (n = 140,000); in the data active = inhibition above about 17%;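 also: 0% = vehicle with agonist challenge and 100% = reference antagonist with challenge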
EP2 modulator – modulates human prostaglandin E2 receptor EP2 signaling | EP2-expressing cells, cAMP HTRF FRET, PGE2 co-stimulation | actives 0.83% (n = 260,000) | induction, % at 25 µM | AID 940;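 active = compounds whose cAMP rise, as percent of the full-agonist control response, exceeds 60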;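 also: rat C6 glioma line stably carrying human EP2 under a CMV promoter; the protocol text gives 20 µM as final concentration; 100% = response of wells given 1 µM PGE2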
EP2 antag – inhibitors of human EP2 prostaglandin E2 receptor. P43116. C6 glioma cells expressing human EP2, cAMP TR-FRET; cells stimulated with saturating PGE2. inhibition, % at 25 µM. actives 0.52% (n = 260,000). AID 1422;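 active = percent inhibition above 40 after rounding to a whole number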;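 also: rat C6 glioma host cells with rolipram phosphodiesterase inhibitor present; the protocol text gives 20 µM as final concentration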
An asterisk follows results filed as active; x = not tested or not shown; ! = not active in a repeat.

SMILES | NPY-Y2 PAM-ag | NPY1 pot ag | NPY-Y1 antag | NPY-Y2 antag | EP2 modulator | EP2 antag
N=c1c2c(-c3ccccc3)c(-c3ccccc3)n(Cc3ccccc3)c2ncn1CCO | -24.9 | -99.8 | 61.2* | 63.2* | 2.9 | 4.0
COc1ccc(NC(=O)CSc2nnc(-c3ccc(C)cc3)o2)c(OC)c1 | x | x | x | x | -60.2 | 10.7
COC(=O)c1ccc(CSc2nc3c(cnn3-c3ccc(C)c(C)c3)c(=O)[nH]2)o1 | 7.0 | -28.4 | -0.6 | 3.3 | 64.6* | 9.7
c1ccc(Oc2nc(-c3cccnc3)nc3ccccc23)cc1 | -39.8 | -25.3 | x | x | 86.6* | 6.8
Nc1ccc(N=Nc2c(S(=O)(=O)O)cc3ccccc3c2S(=O)(=O)O)cc1 | x | x | x | x | 18.2 | 40.5*
CS(=O)(=O)N1CCCc2cc(C(O)CN3CCN(c4ccccc4)CC3)ccc21 (centres undefined) | x | x | x | x | 8.6 | 5.2
O=C(C1CCCC1)N1CCCc2cc(C(O)CN3CCC(C(F)(F)F)CC3)ccc21 (centres undefined) | x | x | x | x | -0.9 | 3.4
CC(C)C(=O)N1CCC[C@H]1Cn1nc(-c2ccc3c(c2)OCO3)ccc1=O | x | x | x | x | -33.3 | x
Cc1cc(Br)ccc1NC(=O)CNC(=O)CN1C(=O)NC2(CCCCCC2)C1=O | 23.5 | 26.6 | -5.7 | -0.8 | 11.5 | 17.9
COc1ccc(C2CC(=O)C3=C(C2)NC(C)=C(C(=O)OC2CCCC2)C3c2ccc(C)o2)cc1OC (centres undefined) | x | x | x | x | -6.2 | 40.0*
Cc1ccc2c(c1)nnn2C1CCN(S(=O)(=O)c2ccc(Cl)c(F)c2)CC1 | x | x | x | x | -11.0 | 8.8
Cc1ncc(CNc2ccc(N3CCN(CCO)CC3)c(Cl)c2)cn1 | x | x | x | x | -10.4 | 5.3
Cc1ccc(S(=O)(=O)N2CCSC2)cc1C | 15.2 | 8.0 | 3.5 | -1.0 | -13.9 | 109.4*!
CCC(=O)OC1[C@@H]2CC3=C4CC(=O)O[C@@H](c5ccoc5)[C@]4(C)CCC3C(C)(C2=O)[C@@H](CC(=O)OC)C1(C)C (some centres undefined) | x | x | x | x | 10.1 | 9.2
O=C(Nc1cccc(Cl)c1)N1CCC(c2nc3ccccc3o2)CC1 | x | x | x | x | -123.2 | 5.4
CCCCOC(=O)CSCC(=O)N1N=C(c2cccs2)CC1c1ccc(F)cc1 (centres undefined) | -20.0 | 2.3 | 1.3 | 8.4 | 37.4 | 50.0*
CCCCCCNC(=O)c1cc(-c2ccco2)nc2ccccc12 | -122.8 | -149.4 | 57.1* | 66.0* | -14.0 | 11.0
CCCCN1C2=NCCCN2c2ccccc21 | 9.4 | 17.2 | 4.3 | 0.8 | -2.9 | 9.0
O=C(Cn1nnc(-c2cccc(C(F)(F)F)c2)n1)NC(=O)NCc1ccco1 | -23.2 | -36.9 | 13.8 | 21.0* | 0.0 | 12.2
Clc1ccc(CSc2nnc(COc3ccc4ccccc4c3)o2)cc1 | x | x | x | x | -67.7 | 8.3
CCCN(CCC)C(=O)CSc1nc2ccccc2c(=O)n1C1CCCC1 | 9.3 | -22.3 | 28.6* | 25.4* | 34.5 | 14.2
Fc1ccc(-n2cc(-c3ccccc3)c3c(NN4CCOCC4)ncnc32)cc1 | -0.8 | 10.5 | 2.2 | 3.6 | -8.0 | 6.2
CCOC(=O)c1ccc(NC(=O)CC2S/C(=N/N=C/c3c[nH]c4ccccc34)NC2=O)cc1 (centres undefined) | 33.5* | 49.1* | -15.5 | -3.4 | -68.2 | 13.0
CC(C)C(=O)Nc1ccccc1-c1nc2ccccc2s1 | x | x | x | x | 11.9 | 7.7
CC(C)c1ccc(/C=C/C(=O)NCCCc2ccccc2)cc1 | -28.4 | -14.3 | 25.2* | 29.9* | -69.4 | 0.5
SMILES | NPY-Y2 PAM-ag | NPY1 pot ag | NPY-Y1 antag | NPY-Y2 antag | EP2 modulator | EP2 antag
COc1cc2[nH]c(=O)c(C(=O)Nc3cc(C)ccc3C)c(O)c2cc1OC | x | x | x | x | -31.2 | 11.7
O=C(O)CNC(=S)N(Cc1ccccc1)Cc1cccs1 | -0.5 | -2.7 | 8.4 | x | -9.6 | 9.9
CC1CCCC(C)N1C(=O)Cn1c(SCC(=O)N(C)C)nc2ccccc21 (centres undefined) | x | x | x | x | -7.6 | 1.3
C=CCn1c(CNC(=O)c2ccccc2C)n[nH]c1=S | x | x | x | x | 5.6 | 5.2
CC1(C)[C@H]2CC[C@]1(C)[C@H](OC(=O)CSC#N)C2 | x | x | x | x | -8.7 | 8.5
CC(=O)Nc1ccc(S(=O)(=O)N2CCN(c3nc(NC4CCCC4)c4ccccc4n3)CC2)cc1 | 31.6* | -1.3 | 13.1 | 8.8 | -27.9 | 1.8
